Residue numbers refer to the chain shown, from its start. Active and inactive are the calls of the source.
How the values were obtained:
[1] = tested on: T1, Androgen receptor (Homo sapiens), P10275 [Y594D]; test: Inhibition of human androgen receptor Y594D mutant expressed in human PC3 cells assessed as inhibition of transcription activity after 24 hrs by luciferase reporter gene assay; assay type: cell-based; details: PC-3
T1 sequence (whole entry): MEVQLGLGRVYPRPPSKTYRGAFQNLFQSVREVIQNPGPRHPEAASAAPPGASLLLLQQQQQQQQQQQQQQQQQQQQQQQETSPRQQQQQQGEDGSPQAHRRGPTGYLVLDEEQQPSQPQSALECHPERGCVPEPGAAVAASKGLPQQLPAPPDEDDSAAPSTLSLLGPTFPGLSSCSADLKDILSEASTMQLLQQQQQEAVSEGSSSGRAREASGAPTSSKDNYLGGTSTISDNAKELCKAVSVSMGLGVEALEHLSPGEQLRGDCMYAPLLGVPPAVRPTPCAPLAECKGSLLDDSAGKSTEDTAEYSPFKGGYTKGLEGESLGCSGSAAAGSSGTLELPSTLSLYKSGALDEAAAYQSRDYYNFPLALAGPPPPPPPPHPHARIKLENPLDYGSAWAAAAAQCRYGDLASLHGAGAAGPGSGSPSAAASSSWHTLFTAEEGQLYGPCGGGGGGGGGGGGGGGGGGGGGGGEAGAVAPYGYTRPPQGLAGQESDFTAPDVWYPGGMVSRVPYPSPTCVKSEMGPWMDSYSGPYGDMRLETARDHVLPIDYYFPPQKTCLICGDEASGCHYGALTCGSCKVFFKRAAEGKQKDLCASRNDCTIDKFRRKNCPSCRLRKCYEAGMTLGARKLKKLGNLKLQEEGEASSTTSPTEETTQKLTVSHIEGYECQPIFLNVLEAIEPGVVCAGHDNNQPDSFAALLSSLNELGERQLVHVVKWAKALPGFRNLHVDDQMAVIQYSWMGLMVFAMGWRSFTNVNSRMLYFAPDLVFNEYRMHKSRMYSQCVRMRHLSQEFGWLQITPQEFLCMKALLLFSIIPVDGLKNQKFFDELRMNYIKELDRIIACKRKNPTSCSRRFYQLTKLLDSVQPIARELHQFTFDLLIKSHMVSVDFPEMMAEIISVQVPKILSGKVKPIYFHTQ
How it was run: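 PC3 cells were starved 5 days in RPMI 1640 with 5% charcoal-stripped serum and seeded at 5000 cells/well. After 24 h they were cotransfected with AR-V7 or hAR mutant plasmid plus 50 ng ARR3tk-luciferase. At 48 h post-transfection, compounds were added for 24 h with 0.1 nM R1881. Luminescence was read from passive-lysis-buffer lysates; mutant tests used 10 μM.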

[2] = target: T2, Androgen receptor (Homo sapiens) (UniProt P10275); test: Displacement of androgen from androgen receptor (unknown origin) by Polarscreen competitor green assay
T2 sequence (whole entry): T1 sequence (whole entry) with D594Y

[3] = target: T3, Estrogen receptor (Homo sapiens) (UniProt P03372); test: Inhibition of ERalpha (unknown origin) transcriptional activity at […]
T3 sequence (whole entry): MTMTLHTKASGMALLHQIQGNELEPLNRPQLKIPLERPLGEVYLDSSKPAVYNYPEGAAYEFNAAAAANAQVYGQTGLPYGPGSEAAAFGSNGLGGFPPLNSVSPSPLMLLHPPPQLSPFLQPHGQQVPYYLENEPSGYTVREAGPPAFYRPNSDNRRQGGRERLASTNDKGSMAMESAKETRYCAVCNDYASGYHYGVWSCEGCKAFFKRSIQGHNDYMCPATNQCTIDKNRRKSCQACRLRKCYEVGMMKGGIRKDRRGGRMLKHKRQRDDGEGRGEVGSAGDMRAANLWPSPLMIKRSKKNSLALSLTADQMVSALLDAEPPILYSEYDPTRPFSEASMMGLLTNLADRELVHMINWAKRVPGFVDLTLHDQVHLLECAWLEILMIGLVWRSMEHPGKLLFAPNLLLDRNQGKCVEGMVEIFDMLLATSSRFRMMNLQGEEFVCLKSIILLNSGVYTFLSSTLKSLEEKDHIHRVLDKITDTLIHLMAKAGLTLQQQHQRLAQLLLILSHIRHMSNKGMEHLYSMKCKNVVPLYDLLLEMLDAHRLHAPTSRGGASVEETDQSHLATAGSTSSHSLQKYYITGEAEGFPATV
How it was run: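 MCF-7 cells stably carrying an ERE-luciferase reporter were stimulated with 1 nM estradiol and treated with compound. Luciferase luminescence was read from passive-lysis-buffer lysates.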

c1ccc(-c2csc(N3CCOCC3)n2)cc1
inactive: inhibition [1] | Activity [2] | inhibition [3]

Brc1ncn(-c2csc(N3CCOCC3)n2)c1Br
inactive: inhibition [1] | inhibition [2] | inhibition [3]

Reference: ChEMBL document CHEMBL3352043, “Discovery of small-molecule inhibitors selectively targeting the DNA-binding domain of the human androgen receptor” (J Med Chem, 2014)
